In ChEMBL document CHEMBL1127348, “3-Amino-5,5-dimethylhexanoic acid. Synthesis, resolution, and effects on carnitine acyltransferases” (J Med Chem, 1994):
Values belong to the molecule of their own block, whether it stands above or below them.

Columns and labels:
[1] = molecular target: T1, Carnitine O-palmitoyltransferase 1, liver isoform (Rattus norvegicus) (UniProt P32198); test: Percent inhibition was measured on rat liver carnitine palmitoyltransferase at 5 uM
T1 sequence (whole entry): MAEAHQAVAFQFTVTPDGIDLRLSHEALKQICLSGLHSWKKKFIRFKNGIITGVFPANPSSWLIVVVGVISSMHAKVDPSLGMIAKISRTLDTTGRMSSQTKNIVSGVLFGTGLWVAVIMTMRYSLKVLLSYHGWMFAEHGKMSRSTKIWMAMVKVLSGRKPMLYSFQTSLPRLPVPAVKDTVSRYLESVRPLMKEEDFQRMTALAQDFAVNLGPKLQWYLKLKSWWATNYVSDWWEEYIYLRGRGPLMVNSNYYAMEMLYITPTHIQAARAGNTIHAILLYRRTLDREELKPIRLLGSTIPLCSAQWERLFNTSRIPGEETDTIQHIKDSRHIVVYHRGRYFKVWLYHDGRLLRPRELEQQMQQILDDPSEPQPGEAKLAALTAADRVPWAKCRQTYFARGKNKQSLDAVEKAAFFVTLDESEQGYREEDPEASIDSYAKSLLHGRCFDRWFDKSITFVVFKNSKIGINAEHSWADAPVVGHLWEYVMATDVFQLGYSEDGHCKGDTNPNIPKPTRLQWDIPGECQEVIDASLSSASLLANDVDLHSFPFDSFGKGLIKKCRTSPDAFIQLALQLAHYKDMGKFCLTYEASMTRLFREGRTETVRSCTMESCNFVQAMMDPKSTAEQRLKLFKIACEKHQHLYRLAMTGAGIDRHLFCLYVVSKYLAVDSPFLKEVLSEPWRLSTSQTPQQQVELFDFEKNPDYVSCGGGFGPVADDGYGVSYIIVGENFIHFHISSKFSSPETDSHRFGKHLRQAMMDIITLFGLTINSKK

[2] = molecular target: T2, Carnitine O-palmitoyltransferase 2, mitochondrial (Rattus norvegicus, UniProt P18886); test: Tested against neonatal rat cardiac myocyte carnitine palmitoyltransferase 2
T2 sequence (P18886 whole entry): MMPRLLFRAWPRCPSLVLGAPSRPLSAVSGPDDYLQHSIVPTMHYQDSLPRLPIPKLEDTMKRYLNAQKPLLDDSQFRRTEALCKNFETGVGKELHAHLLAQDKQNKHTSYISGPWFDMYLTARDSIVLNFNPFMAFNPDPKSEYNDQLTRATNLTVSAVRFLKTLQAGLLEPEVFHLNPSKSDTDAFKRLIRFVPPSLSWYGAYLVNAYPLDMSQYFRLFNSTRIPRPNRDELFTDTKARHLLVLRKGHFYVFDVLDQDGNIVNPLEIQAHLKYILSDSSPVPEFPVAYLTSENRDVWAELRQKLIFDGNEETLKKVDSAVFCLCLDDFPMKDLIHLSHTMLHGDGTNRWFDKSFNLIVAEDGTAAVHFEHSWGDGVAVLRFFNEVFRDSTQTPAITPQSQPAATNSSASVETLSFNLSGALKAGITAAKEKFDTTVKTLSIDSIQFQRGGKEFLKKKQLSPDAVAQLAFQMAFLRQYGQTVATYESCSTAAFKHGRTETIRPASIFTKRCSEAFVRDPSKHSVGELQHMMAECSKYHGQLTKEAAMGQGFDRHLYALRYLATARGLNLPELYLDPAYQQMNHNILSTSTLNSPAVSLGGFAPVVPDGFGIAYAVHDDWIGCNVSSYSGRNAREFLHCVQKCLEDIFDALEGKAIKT

[3] = molecular target: T3, Carnitine O-palmitoyltransferase 1, muscle isoform (Rattus norvegicus, UniProt Q63704); test: Tested against neonatal rat cardiac myocyte carnitine palmitoyltransferase 1
T3 sequence (Q63704 whole entry): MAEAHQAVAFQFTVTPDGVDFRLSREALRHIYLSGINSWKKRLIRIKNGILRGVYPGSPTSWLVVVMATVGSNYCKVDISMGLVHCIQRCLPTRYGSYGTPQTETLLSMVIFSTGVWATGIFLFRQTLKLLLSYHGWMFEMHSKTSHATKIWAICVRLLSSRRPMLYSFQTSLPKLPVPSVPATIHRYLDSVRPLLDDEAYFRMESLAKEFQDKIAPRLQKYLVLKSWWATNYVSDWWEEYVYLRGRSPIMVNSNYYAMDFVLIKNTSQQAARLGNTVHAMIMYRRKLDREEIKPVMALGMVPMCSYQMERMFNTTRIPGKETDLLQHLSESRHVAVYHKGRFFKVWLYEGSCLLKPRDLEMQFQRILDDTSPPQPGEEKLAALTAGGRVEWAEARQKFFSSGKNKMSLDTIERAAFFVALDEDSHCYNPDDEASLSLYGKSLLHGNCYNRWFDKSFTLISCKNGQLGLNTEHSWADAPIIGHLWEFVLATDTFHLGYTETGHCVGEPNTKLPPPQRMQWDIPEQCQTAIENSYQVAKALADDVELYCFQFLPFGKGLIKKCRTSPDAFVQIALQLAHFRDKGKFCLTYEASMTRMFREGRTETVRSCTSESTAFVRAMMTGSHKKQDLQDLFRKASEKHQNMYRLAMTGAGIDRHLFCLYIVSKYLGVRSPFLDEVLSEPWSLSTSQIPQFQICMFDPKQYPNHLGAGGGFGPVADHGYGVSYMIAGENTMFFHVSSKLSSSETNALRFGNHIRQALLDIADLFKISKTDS

[4] = molecular target: T3, Carnitine O-palmitoyltransferase 1, muscle isoform; test: Tested against neonatal rat cardiac myocyte carnitine palmitoyltransferase 1; no effect
[5] = substrate: C[N+](C)(C)C[C@H](O)CC(=O)[O-]; test: (§1) Kinetic constants tested against pigeon breast carnitine acyltransferase; conditions: Columba livia
In short: (§2)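 Purified pigeon breast CAT, 25 °C, 1 mL. Reverse: 100 mM MOPS, 5 mM EDTA, 0.25 mM CoASH; started with varying D,L-acetylcarnitine; read at 232 nm. Inhibitor at 0, 5.00 or 10.00 mM final; points mean of 2–5 determinations; nonlinear regression fit.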

[6] = substrate: C[N+](C)(C)CC(N)CC(=O)[O-]; test: as §1; conditions: Columba livia; in short: as §2

- inhibition [1]: 15%
Molecule: CC(=O)NC(CC(=O)[O-])C[N+](C)(C)C (configuration not stated)

- Ki [2]: 2800 µM
- Ki [3]: 3600 µM
Molecule: CC(C)(C)CC(O)CC(=O)O (configuration not stated)

- inhibition [1]: 64%
Molecule: C[N+](C)(C)CC(N)CC(=O)[O-] (configuration not stated)

- Ki [2]: 2200 µM
Molecule: CC(C)(C)C[C@H](O)CC(=O)O

Continued, molecule first:

Molecule: CC(C)(C)C[C@@H](O)CC(=O)O
- Ki [2]: 6700 µM

Molecule: C[N+](C)(C)C[C@H](O)CC(=O)[O-] [LEVOCARNITINE]
- Ki [2]: 100 µM
- Ki [3]: 100 µM

Molecule: CC(C)(C)CC(N)CC(=O)O (configuration not stated)
- Ki [4]: Not Active
- Ki [2]: 20000 µM

B1: Carnitine O-acetyltransferase (Homo sapiens), P43155 (protein)
chain: MLAFAARTVVKPLGFLKPFSLMKASSRFKAHQDALPRLPVPPLQQSLDHYLKALQPIVSEEEWAHTKQLVDEFQASGGVGERLQKGLERRARKTENWLSEWWLKTAYLQYRQPVVIYSSPGVMLPKQDFVDLQGQLRFAAKLIEGVLDFKVMIDNETLPVEYLGGKPLCMNQYYQILSSCRVPGPKQDTVSNFSKTKKPPTHITVVHNYQFFELDVYHSDGTPLTADQIFVQLEKIWNSSLQTNKEPVGILTSNHRNSWAKAYNTLIKDKVNRDSVRSIQKSIFTVCLDATMPRVSEDVYRSHVAGQMLHGGGSRLNSGNRWFDKTLQFIVAEDGSCGLVYEHAAAEGPPIVTLLDYVIEYTKKPELVRSPLVPLPMPKKLRFNITPEIKSDIEKAKQNLSIMIQDLDITVMVFHHFGKDFPKSEKLSPDAFIQMALQLAYYRIYGQACATYESASLRMFHLGRTDTIRSASMDSLTFVKAMDDSSVTEHQKVELLRKAVQAHRGYTDRAIRGEAFDRHLLGLKLQAIEDLVSMPDIFMDTSYAIAMHFHLSTSQVPAKTDCVMFFGPVVPDGYGVCYNPMEAHINFSLSAYNSCAETNAARLAHYLEKALLDMRALLQSHPRAKL
- Km [5]: 300 µM
- Km [6]: 3800 µM
